Laboratory results: ChEMBL document CHEMBL4145586, “Hinduchelins A-D, Noncytotoxic Catechol Derivatives from Streptoalloteichus hindustanus” (J Nat Prod, 2018)
Calls of active or inactive are those of the source. No cut-off for these calls is given here.

Columns and labels:
[1] = Metal chelating activity assessed as iron-compound complex formation by measuring increase in pyoverdine production in Pseudomonas aeruginosa PAO1 at 50 uM by fluorescence assay
In short: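 PAO1 grown overnight in LB broth at 37 °C with shaking, then diluted to OD600 0.02 in ABTGC medium. Pyoverdine fluorescence was read on a plate reader, normalized to OD600 and reported as relative fluorescence units.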

HL-60 = assay: Cytotoxicity against human HL60 cells assessed as effect on cell viability at 50 uM after 48 hrs by MTT assay; type: cell-based; conditions: hl-60, 48 h
A549 = assay: Cytotoxicity against human A549 cells assessed as effect on cell viability at 50 uM after 48 hrs by MTT assay; type: cell-based; conditions: a549, 48 h
SMMC-7721 = assay: Cytotoxicity against human SMMC7721 cells assessed as effect on cell viability at 50 uM after 48 hrs by MTT assay; type: cell-based; conditions: smmc-7721, 48 h
MCF7 = assay: Cytotoxicity against human MCF7 cells assessed as effect on cell viability at 50 uM after 48 hrs by MTT assay; type: cell-based; conditions: mcf7, 48 h
SW480 = assay: Cytotoxicity against human SW480 cells assessed as effect on cell viability at 50 uM after 48 hrs by MTT assay; type: cell-based; conditions: sw480, 48 h

| Activity [1] | Compound | Activity (HL-60) | Activity (A549) | Activity (SMMC-7721) | Activity (MCF7) | Activity (SW480) |
| --- | --- | --- | --- | --- | --- | --- |
| Active | COc1cccc(-c2nc(C(=O)NCCc3ccccc3)c(C)o2)c1O | Non-Toxic | Non-Toxic | Non-Toxic | Non-Toxic | Non-Toxic |
|  | COc1cccc(-c2nc(C(=O)NC[C@@H](O)c3ccccc3)c(C)o2)c1OC | Non-Toxic | Non-Toxic | Non-Toxic | Non-Toxic | Non-Toxic |
|  | COc1cccc(-c2nc(C(=O)NCCc3ccccc3O)c(C)o2)c1O | Non-Toxic | Non-Toxic | Non-Toxic | Non-Toxic | Non-Toxic |
|  | COc1cccc(-c2nc(C(=O)NCCc3ccccc3O)c(C)o2)c1OC | Non-Toxic | Non-Toxic | Non-Toxic | Non-Toxic | Non-Toxic |
